Values after ≈ are worked out from the molar mass of the structure shown. Active and inactive are the calls of the source. The rule behind the calls is not given here.
Assays:
Streptococcus pneumoniae [1] = experiment: Antibacterial activity against Streptococcus pneumoniae ATCC 49619 after 20 hrs by CLSI based-broth microdilution method; assay type: functional; details: ATCC 49619, 20 h
Enterococcus faecalis = experiment: Antibacterial activity against Enterococcus faecalis ATCC 19433 after 20 hrs by CLSI based-broth microdilution method; assay type: functional; details: ATCC 19433, 20 h
[2] = system: Staphylococcus saprophyticus; experiment: Antibacterial activity against Staphylococcus saprophyticus ATCC 15305 after 20 hrs by CLSI based-broth microdilution method; assay type: functional; details: subsp. saprophyticus ATCC 15305, 20 h
Streptococcus pyogenes = experiment: Antibacterial activity against Streptococcus pyogenes ATCC 19615 after 20 hrs by CLSI based-broth microdilution method; assay type: functional; details: ATCC 19615, 20 h
Streptococcus agalactiae = experiment: Antibacterial activity against Streptococcus agalactiae ATCC 12386 after 20 hrs by CLSI based-broth microdilution method; assay type: functional; details: ATCC 12386, 20 h
Staphylococcus aureus [3] = experiment: Antibacterial activity against Staphylococcus aureus ATCC 25923 after 20 hrs by CLSI based-broth microdilution method; assay type: functional; details: ATCC 25923, 20 h
Staphylococcus aureus [4] = experiment: Antibacterial activity against Staphylococcus aureus ATCC 29213 after 20 hrs by CLSI based-broth microdilution method; assay type: functional; details: ATCC 29213, 20 h
[5] = system: Staphylococcus epidermidis; experiment: Antibacterial activity against Staphylococcus epidermidis ATCC 12228 after 20 hrs by CLSI based-broth microdilution method; assay type: functional; details: ATCC 12228, 20 h
HepG2 = experiment: Cytotoxicity against human HepG2 cells after 48 to 72 hrs by MTT assay; assay type: cell-based
A549 = experiment: Cytotoxicity against human A549 cells after 48 to 72 hrs by MTT assay; assay type: cell-based
[6] = Therapeutic index, ratio of CC50 for human HepG2 cells to MIC for Streptococcus pneumoniae ATCC 49619; assay type: toxicity; details: read-out: TI
[7] = Therapeutic index, ratio of CC50 for human A549 cells to MIC for Streptococcus pneumoniae ATCC 49619; assay type: toxicity; details: read-out: TI
[8] = Haemolytic activity in human erythrocytes at 0.1 to 10 ug/ml relative to control; assay type: ADME, cell-based, Erythrocyte; details: read-out: Activity
Outline: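 Human erythrocytes washed in 150 mM NaCl, resuspended in PBS pH 7.4 (2% blood); compound at final 0.1, 1 and 10 μg/mL (0.5% DMSO) for 45 min at 37 °C, n = 6; spun at 500g, 4 °C; supernatant absorbance read at 540 nm; 1% Triton X-100 as positive and PBS as negative control; % lysis calculated.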

[9] = Apparent permeability across apical to basolateral membrane in human Caco2 cells at 10 ug/ml by LC-MS/MS analysis; assay type: ADME, cell-based; details: Caco-2
Outline: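 Caco-2 monolayers grown 21–28 days on Transwell polycarbonate membranes, TEER ≥165 Ω cm2; preincubated 20 min at 37 °C in transport buffer; apical-to-basolateral transport only, pH 7.4 on both sides; receiver sampled over time under sink conditions; concentrations measured by LC–MS/MS.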

[10] = Inhibition of N-terminal SmBiT-fused Bacillus subtilis RNAP subunit beta' CH region expressed in Escherichia coli BL21(DE3)pLysS interaction with C- terminal LgBiT-fused Bacillus subtilis RNA polymerase sigma factor SigA expressed in Escherichia coli BL21(DE3)pLysS preincubated for 10 mins followed by RNA polymerase sigma factor SigA addition and measured after 10 mins by nano-glo luciferase assay
Outline: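 Split-luciferase complementation in PBS: N-SmBiT-CH (2.5 μM stock) mixed with compound at desired concentrations, 10 min at 37 °C. C-LgBiT-σA (2.5 μM stock) then added, another 10 min at 37 °C. Equal volume of Nano-Glo substrate added and luminescence read. No-drug control included. Run in triplicate with technical repeats.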

Klebsiella pneumoniae = experiment: Antibacterial activity against Klebsiella pneumoniae ATCC 700603 after 20 hrs by CLSI based-broth microdilution method; assay type: functional; details: ATCC 700603, 20 h
Acinetobacter baumannii = experiment: Antibacterial activity against Acinetobacter baumannii ATCC 19606 after 20 hrs by CLSI based-broth microdilution method; assay type: functional; details: ATCC 19606 = CIP 70.34 = JCM 6841, 20 h
Pseudomonas aeruginosa = experiment: Antibacterial activity against Pseudomonas aeruginosa ATCC 27853 after 20 hrs by CLSI based-broth microdilution method; assay type: functional; details: ATCC 27853, 20 h
Enterobacter cloacae = experiment: Antibacterial activity against Enterobacter cloacae ATCC 13047 after 20 hrs by CLSI based-broth microdilution method; assay type: functional; details: subsp. cloacae ATCC 13047, 20 h
Escherichia coli = experiment: Antibacterial activity against Escherichia coli ATCC 25922 after 20 hrs by CLSI based-broth microdilution method; assay type: functional; details: ATCC 25922, 20 h
Streptococcus pneumoniae [11] = experiment: Antibacterial activity against Streptococcus pneumoniae ATCC 49619 assessed as reduction in pneumolysin release at 0.25 to 0.5 times MIC incubated for 16 to 20 hrs by Western blot analysis; assay type: functional, organism-based
Outline: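 Overnight static culture in brain–heart infusion broth, with or without serially diluted compound; rifampicin and ceftriaxone controls at twofold dilutions from 2 to 0.002 μg/mL; untreated control. […] Western blot probed with rabbit polyclonal anti-pneumolysin (1:1000) and HRP anti-rabbit secondary, ECL chemiluminescence; band intensity normalized to untreated control.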

Streptococcus pneumoniae [12] = experiment: Antibacterial activity against Streptococcus pneumoniae ATCC 49619 after 16 to 20 hrs by CLSI based-broth microdilution method; assay type: functional

Structure (SMILES) | MIC (Streptococcus pneumoniae [1]) [µg/mL] | MIC (Enterococcus faecalis) [µg/mL] | MIC [2] [µg/mL] | MIC (Streptococcus pyogenes) [µg/mL] | MIC (Streptococcus agalactiae) [µg/mL] | MIC (Staphylococcus aureus [3]) [µg/mL] | MIC (Staphylococcus aureus [4]) [µg/mL] | MIC [5] [µg/mL] | IC50 [10] [µM] | MIC (Klebsiella pneumoniae) [µg/mL] | MIC (Acinetobacter baumannii) [µg/mL] | MIC (Pseudomonas aeruginosa) [µg/mL] | MIC (Enterobacter cloacae) [µg/mL] | MIC (Escherichia coli) [µg/mL] | other results
CN[C@H](CC(C)C)C(=O)N[C@H]1C(=O)N[C@@H](CC(N)=O)C(=O)N[C@H]2C(=O)N[C@H]3C(=O)N[C@H](C(=O)N[C@H](C(=O)O)c4cc(O)cc(O)c4-c4cc3ccc4O)[C@H](O)c3ccc(c(Cl)c3)Oc3cc2cc(c3O[C@@H]2O[C@H](CO)[C@@H](O)[C@H](O)[C@H]2O[C@H]2C[C@](C)(N)[C@H](O)[C@H](C)O2)Oc2ccc(cc2Cl)[C@H]1O [VANCOMYCIN] | 1 (≈ 0.69 µM) | 1 (≈ 0.69 µM) | 1 (≈ 0.69 µM) | 1 (≈ 0.69 µM) | 1 (≈ 0.69 µM) | – | – | – | – | – | – | – | – | – | –
O=C(O)c1ccccc1NCc1ccc(Sc2ccc(Cl)c(Cl)c2)c([N+](=O)[O-])c1 | – | 8 (≈ 17.8 µM) | 4 (≈ 8.9 µM) | 4 (≈ 8.9 µM) | 4 (≈ 8.9 µM) | 8 (≈ 17.8 µM) | 4 (≈ 8.9 µM) | 4 (≈ 8.9 µM) | 11.6 | > 256 | > 256 | > 256 | > 256 | > 256 | CC50 (HepG2): 170 µM; CC50 (A549): 252 µM; selectivity ratio [6]: 38; selectivity ratio [7]: 57; hemolysis [8]: < 10%; Papp A→B at 10 ug/ml [9]: 36.2 ×10⁻⁶ cm/s
O=C(O)c1c(Cl)cccc1NCc1ccc(Sc2ccc(Cl)c(Cl)c2)c([N+](=O)[O-])c1 | – | 8 (≈ 16.5 µM) | 8 (≈ 16.5 µM) | 2 (≈ 4.13 µM) | 4 (≈ 8.27 µM) | 8 (≈ 16.5 µM) | 8 (≈ 16.5 µM) | 4 (≈ 8.27 µM) | 25.1 | > 256 | > 256 | > 256 | > 256 | > 256 | CC50 (HepG2): 97.7 µM; CC50 (A549): 93.3 µM; selectivity ratio [6]: 12; selectivity ratio [7]: 11
CO/N=C(\C(=O)N[C@@H]1C(=O)N2C(C(=O)O)=C(CSc3nc(=O)c(O)nn3C)CS[C@H]12)c1csc(N)n1 | – | – | – | – | – | – | – | – | – | – | – | – | – | – | Activity (Streptococcus pneumoniae [11]): inactive
Nc1ccccc1Sc1ccc(C(=O)Nc2ccc(C(=O)O)cc2)cc1[N+](=O)[O-] | 256 (≈ 625 µM) | – | – | – | – | – | – | – | 97 | > 256 | > 256 | > 256 | > 256 | > 256 | –
CO[C@H]1/C=C/O[C@@]2(C)Oc3c(C)c(O)c4c(O)c(c(/C=N/N5CCN(C)CC5)c(O)c4c3C2=O)NC(=O)/C(C)=C\C=C\[C@H](C)[C@H](O)[C@@H](C)[C@@H](O)[C@@H](C)[C@H](OC(C)=O)[C@@H]1C [RIFAMPIN] | 0.0625 (≈ 0.0759 µM) | 4 (≈ 4.86 µM) | 0.03 (≈ 0.0365 µM) | 0.03 (≈ 0.0365 µM) | 0.03 (≈ 0.0365 µM) | 0.01 (≈ 0.0122 µM) | 0.03 (≈ 0.0365 µM) | 0.03 (≈ 0.0365 µM) | – | – | – | – | – | – | Activity (Streptococcus pneumoniae [11]): Active
O=C(O)c1ccc(Br)c(NCc2ccc(Sc3ccc(Cl)c(Cl)c3)c([N+](=O)[O-])c2)c1 | 4 (≈ 7.57 µM) | – | – | – | – | – | – | – | – | > 256 | > 256 | > 256 | > 256 | > 256 | CC50 (HepG2): 92.6 µM; CC50 (A549): 67.7 µM; selectivity ratio [6]: 24; selectivity ratio [7]: 18
O=C(O)c1ccccc1C(=O)c1ccc(Sc2ccc(Cl)c(Cl)c2)cc1 | 16 (≈ 39.7 µM) | – | – | – | – | – | – | – | 67 | > 256 | > 256 | > 256 | > 256 | > 256 | –
Nc1cccc(Sc2ccc(C(=O)c3ccccc3C(=O)O)cc2[N+](=O)[O-])c1 | – | – | – | – | – | – | – | – | – | > 256 | > 256 | > 256 | > 256 | > 256 | MIC (Streptococcus pneumoniae [12]): 64 µg/mL (≈ 162 µM)
Nc1ccc(Sc2ccc(C(=O)c3ccccc3C(=O)O)cc2[N+](=O)[O-])cc1 | – | – | – | – | – | – | – | – | – | > 256 | > 256 | > 256 | > 256 | > 256 | MIC (Streptococcus pneumoniae [12]): 128 µg/mL (≈ 325 µM)
O=C(O)c1cccc(NCc2ccc(Sc3ccc(Cl)c(Cl)c3)c([N+](=O)[O-])c2)c1 | – | 8 (≈ 17.8 µM) | 8 (≈ 17.8 µM) | 8 (≈ 17.8 µM) | 8 (≈ 17.8 µM) | 8 (≈ 17.8 µM) | 8 (≈ 17.8 µM) | 8 (≈ 17.8 µM) | 42.9 | > 256 | > 256 | > 256 | > 256 | > 256 | –
Nc1ccccc1Sc1ccc(C(=O)c2ccccc2C(=O)O)cc1[N+](=O)[O-] | – | 256 (≈ 649 µM) | 256 (≈ 649 µM) | 256 (≈ 649 µM) | > 256 | > 256 | > 256 | > 256 | – | > 256 | > 256 | > 256 | > 256 | > 256 | –
O=C(O)c1ccc(Cl)c(NCc2ccc(Sc3ccc(Cl)c(Cl)c3)c([N+](=O)[O-])c2)c1 | – | 4 (≈ 8.27 µM) | 4 (≈ 8.27 µM) | 4 (≈ 8.27 µM) | 4 (≈ 8.27 µM) | 8 (≈ 16.5 µM) | 8 (≈ 16.5 µM) | 4 (≈ 8.27 µM) | 15 | > 256 | > 256 | > 256 | > 256 | > 256 | CC50 (HepG2): 110 µM; CC50 (A549): 116 µM; selectivity ratio [6]: 27; selectivity ratio [7]: 28; hemolysis [8]: < 10%
Nc1cc(Cl)ccc1Sc1ccc(C(=O)c2ccccc2C(=O)O)cc1[N+](=O)[O-] | – | – | – | – | – | – | – | – | – | > 256 | > 256 | > 256 | > 256 | > 256 | MIC (Streptococcus pneumoniae [12]): 64 µg/mL (≈ 149 µM)

Source: ChEMBL document CHEMBL4616723, “Discovery of Antibacterials That Inhibit Bacterial RNA Polymerase Interactions with Sigma Factors” (J Med Chem, 2020)
